Measurements pooled from the literature.
Lines come from different studies, so protocols differ.
Target: Calcium/calmodulin-dependent protein kinase type II subunit alpha (CAMK2A, Homo sapiens, UniProt Q9UQM7)

| Compound | read-out | action | technique | concentration | quantity | value |
| --- | --- | --- | --- | --- | --- | --- |
| Cc1nn(C)cc1-c1nc2c(N3CCN(Cc4ccc(Cl)cc4)CC3)c(Cl)cnc2[nH]1 | binding | – | competition with immobilised ligand | 1 µM | remaining binding | 95% |
| Cn1cc(-c2cc(F)cc(N3CCn4c(cc5c4CCCC5)C3=O)c2CO)cc(Nc2ccc(N3CCN(C4COC4)CC3)cn2)c1=O | enzyme activity | inhibitor | – | 0.1 µM | inhibition | 12% |
| O=C(Nc1cccnn1)N1CCN([C@@H]2CCOc3cc(C(F)(F)F)ccc32)CC1 | cell-free assay | – | – | 20 µM | inhibition | 3% |
| Cc1ncc(C)n2nc(/C=C/c3nc(N4CCCC4)cc(N4CCOCC4)n3)nc12 | enzyme activity | inhibitor | – | 10 µM | inhibition | 6% |
| COc1ncccc1-c1cnn2ccc(N3CCN(C(=O)OC(C)C)CC3)nc12 | binding | – | competition with immobilised ligand | 1 µM | remaining binding | 70% |
| Cn1cncc1[C@](O)(COc1ccc(C#N)cc1-c1ccc(OC(F)(F)F)cc1)c1ccc(C#N)cc1 | cell-free assay | – | competition with immobilised ligand | 1 µM | remaining binding | 95% |
| O=c1[nH]c2ccccc2n1C1CCN(Cc2ccc(-c3[nH]c4cc5ncnc5cc4nc3-c3ccccc3)cc2)CC1 | cell-free assay | – | – | 0.5 µM | remaining signal | 109% |
| N#CC1(c2ccccn2)CCN(Cc2cc(C(=O)O)c(=O)n3ccccc23)CC1 | cell-free assay | – | competition with immobilised ligand | 1 µM | remaining binding | 83% |
| Cn1cc(-c2cccc(N3CCc4c(sc5c4CC(C)(C)C5)C3=O)c2CO)cc(Nc2ccncn2)c1=O | enzyme activity | inhibitor | – | 1 µM | inhibition | -7% |
| Nc1ncc(-c2nc(N3CCOCC3)nc(N3CCOCC3)n2)c(C(F)F)n1 | binding | – | competition with immobilised ligand | 10 µM | remaining binding | 64% |
